# High-throughput results as filed in PubChem.
# Rows were chosen to be rich in hits. Some 2.4% of all compounds tested hit in one or more screens of this group.
# NPY1 pot ag – NPY-Y1 receptor potentiators or agonists, primary screen, cell-based | Neuropeptide Y receptor type 1 (Homo sapiens), P25929 | NPY-Y1 expressing cells, potentiator/agonist activation | activation, % at 3.6 µM | 220,000 tested, 0.37% active; in the data active = activation above about 33%, passing the limit was not always enough;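 also: cells stimulated with NPY at EC10 then isoproterenol at EC100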
# NPY-Y1 antag – NPY-Y1 receptor antagonists, primary screen, cell-based. 200,000 tested, 1% active. Neuropeptide Y receptor type 1 (Homo sapiens), P25929. inhibition, % at 3.6 µM. HEK293-CNG Y1 cells, membrane potential fluorescence; NPY at EC95, then isoproterenol;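 active = inhibition above the campaign mean inhibition of all tested compounds plus 3 SD, cut at about 20% in these data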
#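 Benchmarks – high control isoproterenol alone, low control NPY with isoproterenol · Material – HEK293 Y1/CNG channel cell line · Times – dye 3 h, compound 60 min room temperature, stimulation 45 min · Probe or stimulus – NPY (25 nM), isoproterenol (1 µM), Ro 20-1724 (25 µM) · Evaluation – % inhibition of NPY effect · Signal – fluorescence, membrane potential probe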
# NPY2 pot ag – NPY-Y2 potentiators or agonists, primary screen, cell-based; cells expressing NPY-Y2, potentiator/agonist read-out; 220,000 tested, 0.45% active; activation, % at 3.6 µM; in the data active = activation above about 27%;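 also: cells stimulated with NPY near EC25 plus isoproterenol at EC100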
# S1P4 ag – S1P4 receptor agonists, primary screen, cell-based. Sphingosine 1-phosphate receptor 4 (Homo sapiens), O95977. S1P4-expressing cell line, agonist reporter assay. activation, % at 4.98 µM. 220,000 tested, 0.35% active; in the data active = activation above about 11%
# S1P4 antag – S1P4 receptor antagonists, primary screen, cell-based; Sphingosine 1-phosphate receptor 4 (Homo sapiens), O95977; S1P4-expressing cells, antagonist mode, reporter read-out; inhibition, % at 4.98 µM; 220,000 tested, 0.26% active; in the data active = inhibition above about 29%
# NPY Y2 blocker – NPY-Y2 receptor antagonists, primary screen, cell-based; Neuropeptide Y receptor type 2 (Homo sapiens), P49146; NPY-Y2 expressing cells, antagonist mode; inhibition, % at 2.7 µM; 140,000 tested, 0.99% active; in the data active = inhibition above about 17%
# S1P4 agonist cf – S1P4 receptor agonists, retest, confirmation, cell-based, high throughput | shares compounds with S1P4 ag | S1P4 agonist cell-based reporter assay | activation, % at 4.98 µM | 740 tested, 7% active | AID 1523, 2009; in the data active = activation above about 12%
# S1P1 agonist – S1P1 receptor agonists, human, counter-screen for S1P4 agonist project, cell-based | shares compounds with S1P4 ag | activation, % at 4.98 µM | 740 tested, 4% active | S1P1 agonist cell-based assay, activation; in the data active = activation above about 21%
# Target sequence (P21453 whole entry, looked up): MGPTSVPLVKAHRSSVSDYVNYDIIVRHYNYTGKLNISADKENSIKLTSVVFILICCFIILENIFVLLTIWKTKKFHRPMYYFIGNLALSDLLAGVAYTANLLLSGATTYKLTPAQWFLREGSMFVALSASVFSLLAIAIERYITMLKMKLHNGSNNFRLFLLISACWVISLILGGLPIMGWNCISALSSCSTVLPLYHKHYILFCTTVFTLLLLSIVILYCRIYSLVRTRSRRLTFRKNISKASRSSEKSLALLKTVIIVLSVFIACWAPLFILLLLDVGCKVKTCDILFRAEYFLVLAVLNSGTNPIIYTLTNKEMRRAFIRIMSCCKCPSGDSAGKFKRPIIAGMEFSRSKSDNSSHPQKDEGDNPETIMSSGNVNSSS
# A number is an active result; . = inactive; / = no result given.
SMILES,NPY1 pot ag,NPY-Y1 antag,NPY2 pot ag,S1P4 ag,S1P4 antag,NPY Y2 blocker,S1P4 agonist cf,S1P1 agonist
CC1CN(CC(=O)Nc2ccc([N+](=O)[O-])cc2Br)CC(C)O1 (configuration not stated),.,.,.,.,.,/,/,/
N#C/C(=C\c1cccs1)C(=O)c1ccccc1Cl,.,/,.,36,.,/,.,.
CCN(CC)C(=O)Cn1c(=O)n(CCCCCC(=O)Nc2ccccc2)c(=O)c2sccc21,.,.,.,11.6,.,.,.,.
CCCCOC(=O)Nc1ccc(C(=O)OCCC)cc1,.,.,.,.,.,.,/,/
N/C(CCS(=O)(=O)c1ccc(Cl)cc1)=N\OC(=O)c1ccc(Cl)cc1,.,/,.,103,.,/,.,.
O=[N+]([O-])c1ccc2c(c1)CNc1ccccc1O2,.,.,.,33.1,.,/,.,.
CC(/C=N/NC(=O)CSc1n[nH]c(=O)[nH]c1=O)=C\c1ccccc1,.,/,.,.,.,/,/,/
Cc1cc(C[n+]2ncsc2N)c2ncccc2c1,.,/,.,.,.,/,/,/
Cc1cc(N(CCO)CCO)ccc1N=Nc1cc(F)ccc1F,62.3,.,69.0,11.2,.,/,.,.
O=[n+]1c2c(n([O-])c3cc(F)ccc31)CCCC2,.,.,.,21.4,.,.,.,.
COc1cc(C2NC(=S)NC(C)=C2C(=O)Nc2cc(C)cc(C)c2)ccc1O (configuration not stated),.,/,.,33,.,/,.,.
O=[N+]([O-])c1cccc(NC(=S)NCCc2ccccc2)c1,.,.,.,20,.,.,.,.
O=C(Nc1ccc(F)cc1)N1CCc2ccccc2C1,.,.,.,.,.,/,/,/
O=C(Nc1ccnc(-c2cccnc2)n1)c1ccc(Cl)c(Cl)c1,.,.,.,27,.,.,.,.
COc1ccc(NC(=O)[C@@H](NC(N)=O)C(C)C)cc1Cl,.,.,.,.,.,/,/,/
O=C(CSc1nc2ccc(NC(=O)CSc3nnnn3Cc3ccccc3)cc2s1)Nc1ccccc1,.,.,.,.,.,.,/,/
COc1ccc(NC(=O)CSc2nc3ccccc3n2-c2ccccc2)c([N+](=O)[O-])c1,.,.,.,44.5,.,.,.,.
COc1ccc(S(=O)(=O)NCC2CCC(C(=O)NCC(OC)OC)CC2)cc1 (configuration not stated),.,.,.,.,.,/,/,/
O=C(CCC1CCCCC1)Nc1nccs1,.,.,.,125.5,.,/,.,.
Cc1cc(C)cc(Oc2nc(-c3ccccc3)cc(C)c2S(C)(=O)=O)c1,.,.,.,.,.,.,/,/
O=C(CSC(=S)N1CCSCC1)c1ccccc1,.,.,.,53.0,.,/,.,.
Cc1ccc(-c2nc(-c3cccnc3)sc2CC(=O)Nc2ccc3nc(C)sc3c2)cc1,.,.,.,.,.,.,/,/
Nc1nc(Nc2ccc(Cl)cc2Cl)nc(C(F)(F)F)n1,.,.,.,29.9,.,.,26.6,.
CCn1c(SCC(=O)NCC2CCCO2)nnc1-c1ccc(S(=O)(=O)N2CCN(C)CC2)cc1 (configuration not stated),.,.,.,.,.,/,/,/
CC(C)CC(=O)N1CCN(c2ccc([N+](=O)[O-])c(NCc3ccccc3)c2)CC1,.,.,.,.,.,.,/,/
SMILES,NPY1 pot ag,NPY-Y1 antag,NPY2 pot ag,S1P4 ag,S1P4 antag,NPY Y2 blocker,S1P4 agonist cf,S1P1 agonist
Cc1cc(C2=NNC(=NC3CC3)SC2)c(C)n1-c1c(C)n(C)n(-c2ccccc2)c1=O,.,.,.,14.6,.,.,.,.
CCOC(=O)N1CCN(Cc2nc(-c3ccc(Cl)cc3)no2)CC1,.,.,.,37,.,.,.,.
CC(C)Oc1ccc(Br)cc1/C=N\NC(N)=S,.,.,.,.,.,.,/,/
CCOC(=O)Cc1cc(=O)[nH]c(/N=C(\N)Nc2ccc(C)cc2C)n1,.,.,.,.,.,.,/,/
O=C(COc1cccnc1[N+](=O)[O-])Nc1cccc(S(=O)(=O)N2CCCCC2)c1,.,.,.,.,.,.,/,/
CC(=O)c1cnc2sccn2c1=O,.,.,.,16,.,/,.,.
CCOc1cc(S(=O)(=O)NCCc2ccc(OC)c(OC)c2)c(OCC)cc1-n1cnnn1,.,.,.,72.8,.,.,.,.
C=CCn1c(CCNC(=O)c2ccccc2F)nnc1SCC(=O)Nc1nc2ccccc2s1,.,.,.,.,.,.,/,/
COc1ccc(C)cc1NC(=O)c1cnc2n(c1=O)CCS2,.,.,.,16.9,.,.,.,.
Cc1ccc(NC(=O)c2oc3ccc(S(=O)(=O)N4CCC5(CC4)OCCO5)cc3c2C)cc1C,.,.,.,48.6,.,.,.,.
CCOc1cc(CNCCSc2nnnn2C)cc(Br)c1OCc1ccc(F)cc1,.,.,.,41,.,.,.,.
O=C(Nc1ccc2c(c1)ncn2-c1ccccc1)c1ccco1,.,.,.,.,.,.,/,/
CC(=O)N(C1CC(C)C(C#N)(C#N)C1(C#N)C#N)N(C)C (configuration not stated),.,.,.,.,.,/,/,/
Cc1ccc(S(=O)(=O)C(C)C(=O)c2ccc3c(c2)OCCO3)cc1 (configuration not stated),.,.,.,.,.,.,/,/
Clc1ccc(/C=C\c2nccc3c2[nH]c2ccccc23)cc1,.,.,.,22.7,.,/,24.9,84.1
COc1ccc2cc(/C=N/NC(=O)c3ccc(CN(c4cccc(Cl)c4Cl)S(C)(=O)=O)cc3)c(Cl)nc2c1,.,.,.,43,.,.,.,.
Fc1ccccc1CSc1nnc(-c2cccnc2)o1,.,.,.,.,.,/,/,/
O=c1c2ccccc2nc(-c2ccco2)n1Cc1ccccc1,.,.,.,.,.,.,/,/
C=CCn1c(=O)c(C#N)cc2c(=O)n3ccccc3nc21,.,.,.,11.3,.,.,11.7,30.5
COc1ccc(-c2noc(CSc3nc4sc(C)c(C)c4c(=O)n3-c3ccccc3)n2)cc1OC,.,.,.,.,.,.,/,/
Cc1ccc(C(C(=O)NCc2ccco2)N(C(=O)CNC(=O)c2cccs2)c2c(C)cccc2C)cc1 (configuration not stated),.,.,.,81,.,.,.,.
O=C1Cc2cc(CCN3CCN(c4nsc5ccccc45)CC3)c(Cl)cc2N1,.,.,.,.,.,/,/,/
